We go through nine molecules from ChEMBL document CHEMBL3232958, “Antiproliferative and uncoupling effects of delocalized, lipophilic, cationic gallic acid derivatives on cancer cell lines. Validation in vivo in singenic mice” (J Med Chem, 2014).

Data set [1] is described as follows: Cytotoxicity against mouse MM3MG cells after 48 hrs by neutral red assay. It is filed as cell-based. Put shortly: (§1)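 Neutral red uptake after 48 h exposure at 37 °C, 5% CO2. Seeding: 1 × 10^5 cells/mL for TA3, TA3-MTX-R and CCRF-CEM; 4 × 10^4 cells/mL for MM3MG. Dye at 100 μg/mL for 2 h, then ethanol/acetic acid extraction and absorbance at 540 nm. IC50 from variable-slope sigmoidal dose–response fit; at least three independent experiments in triplicate, mean ± SEM.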

Data set [2] can be described thus: Cytotoxicity against mouse TA3/Ha cells after 48 hrs by neutral red assay. It counts as functional, cell-based. In a few lines: as §1
Data set [3] is described as follows: Cytotoxicity against mouse multidrug-resistant TA3-MTX-R cells after 48 hrs by neutral red assay. It is filed as functional, cell-based. In a few lines: as §1
Data set [4] has as its system CCRF-CEM. The experiment in a line: Cytotoxicity against human CCRF-CEM cells after 48 hrs by neutral red assay. It is filed as functional, cell-based. Put shortly:
as §1

Data set [5] can be described thus: Uncoupling respiration effect in mouse TA3-MTX-R cells after 2 mins by polarographic analysis in presence of FCCP. It is filed as functional. Put shortly:
(§2)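 Polarographic respiration of digitonin-permeabilized cells (0.013 μg/mg protein; 2.5 mg protein/mL) in PBS pH 7.4 with 10 mM succinate and 1 μg/mL oligomycin. Cations added in 3 μL DMSO. Atractyloside 5 nmol/mg protein was added before succinate. FCCP added at the end: 0.15 μM for TA3, 0.25 μM for TA3-MTX-R. Slope and K0.5 taken from log–log linear regression; at least three experiments.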

Data set [6] can be described thus: Toxicity in mouse TA3/Ha cells assessed as cell membrane integrity after 24 hrs using propidium iodide by flow cytometry. It is filed as cell-based. As to conditions: 2 to 4 h, in the assay text read “after 2 to 4 hrs” for “after 24 hrs”. Put shortly:
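Membrane integrity by PI uptake on flow cytometry. Cells were seeded, grown for 24 h at 37 °C, 5% CO2, then given fresh medium with cation for 2 and 4 h before PI was added. Mean ± SEM of at least three experiments.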
A general note: A flow cytometer gives signals particle by particle.

Data set [7] concerns TA3/Ha. The experiment in a line: Induction of apoptosis in mouse TA3/Ha cells assessed as early stage apoptotic cells at 0.5 uM after 24 to 48 hrs using annexin V/propidium iodide staining by flow cytometry. It counts as functional, cell-based. In a few lines:
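Annexin V-FITC/PI flow cytometry on 1 × 10^5 cells/mL treated for 24 and 48 h at 37 °C, 5% CO2. 5 min staining at room temperature; 5000 events recorded. Early apoptosis scored as annexin V+/PI−. Staurosporine 10 μM as positive control; at least three experiments, ANOVA with Bonferroni test.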

Data set [8] concerns TA3/Ha. The experiment in a line: Induction of apoptosis in mouse TA3/Ha cells assessed as caspase 3 activation at 0.5 uM after 24 hrs by Western blot analysis. It counts as functional, cell-based. Put shortly:
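Caspase 3 measured by Western blot. RIPA lysates, 50 μg protein run on 12% SDS–PAGE. Anti-caspase 3 (1:1000) and tubulin loading control (1:10000) overnight at 4 °C; HRP secondary for 2 h. ECL detection and densitometry.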
Background: Immunoblotting shows a protein as a band on a membrane.

The nature of data set [9]: Uncoupling respiration effect in mouse TA3/Ha cells after 2 mins by polarographic analysis in presence of FCCP. It is filed as functional. In a few lines:
as §2

Data set [10] concerns TA3/Ha. The experiment in a line: Reduction of ATP level in mouse TA3/Ha cells after 2 hrs by CellTiter-Glo luminescent assay. It counts as functional, cell-based. Put shortly: (§3)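 CellTiter-Glo luminescence on 2 × 10^5 cells/mL incubated with cation for 2 h. Aliquot held 10 min at room temperature in the dark before reading; at least three experiments.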
(In ATP-based viability assays light output follows the ATP content of the culture.)

The test system of data set [11] is TA3/Ha. As to the kind of experiment: Increase of oxygen consumption in mouse TA3/Ha cell mitochondria using glutamate and malate as substrate at 10^-4 M after 2 mins by polarographic analysis. It counts as functional. In a few lines: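 Clark electrode polarography of isolated mitochondria (1.0 mg/mL) at 25 °C. Medium: sucrose/KCl, 3 mM phosphate, Hepes pH 7.0, 2 mM MgCl2. Substrates 2 mM glutamate + 2 mM malate; 0.5 mM ADP, oligomycin and KCN also used.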

Data set [12] deals with TA3/Ha. The experiment in a line: Cytotoxicity against mouse TA3/Ha cells up to 24 hrs by lactate dehydrogenase assay. It counts as functional, cell-based. In a few lines:
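LDH release measured with a kit on 2 × 10^5 cells/mL incubated at 37 °C, 5% CO2, 90% humidity. Supernatant taken after centrifugation at 600g for 3 min, then 30 min with reaction mix at room temperature; absorbance read at 450 nm.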

Data set [13] concerns TA3/Ha. As to the kind of experiment: Reduction of ATP level in mouse TA3/Ha cells at 1 to 20 uM after 2 hrs by CellTiter-Glo luminescent assay. It counts as functional, cell-based. In a few lines: as §3
Data set [14] concerns TA3/Ha. The experiment in a line: Decrease of mitochondrial transmembrane potential in mouse TA3/Ha cell mitochondria at 0.2 nmol after 5 mins by safranin and JC-1 staining. It is filed as functional. In a few lines: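 Mitochondria isolated from TA3/Ha tumour cells (washed, BSA-free), 1.0 mg/mL protein. Safranin 20 μM, read 5 min; then 2 mM glutamate + 2 mM malate, read 5 min; then cation added. ΔΨm followed as ΔA511−533nm spectrophotometrically.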

In data set [15] the test system is TA3/Ha. As to the kind of experiment: Induction of NAD(P)H oxidation in mouse TA3/Ha cells assessed as reduction of NAD(P)H/NAD(P)+ ratio at 12 uM by spectrofluorometer analysis. It counts as functional, cell-based. In a few lines:
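Intact TA3 tumour cells, 2.5 mg protein/mL, in PBS pH 7.4 with 2.5 mM glutamine as substrate. Stirred and thermostatted at 25 °C. NAD(P)H autofluorescence (ex 340, em 420 nm) recorded as a time course by spectrofluorometer. Rotenone, FCCP or cation added during the trace.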

Structures are written as SMILES. pIC50: −log10 of the molar value. Active and inactive are the calls of the source. The rule behind the calls is not given here.

Turning to `O=C(O)c1cc(O)c(O)c(O)c1` [GALLIC ACID], the pIC50 is below 3.70 in [1], 3.79 in data set [2], 3.80 in data set [3] and below 3.70 in data set [4].

As for `CCCCCCCCCCCCOC(=O)c1cc(O)c(O)c(O)c1` [DODECYL GALLATE], the pIC50 is 4.52 in data set [1], 5.15 in data set [2], 5.52 in data set [3] and 4.81 in data set [4].

For the molecule `O=C(OCCCCCCCC[P+](c1ccccc1)(c1ccccc1)c1ccccc1)c1cc(O)c(O)c(O)c1.[Br-]`, the K0.5 in data set [5] came out at 1.91 ×10⁻⁴ M; in data set [9], 2.25 ×10⁻⁴ M. Besides, the Activity entry in [6] was “Non-toxic”; in data set [10], “Dose-dependent effect”. For the same molecule, the outcome in data set [7], in data set [11], in [12] and in [13] was Active. In addition, the result in data set [8] was inactive. The pIC50 in data set [1] was 4.53; in data set [2], 4.87; in [3], 4.84; in data set [4], 4.46.

Take `c1ccc(P(c2ccccc2)c2ccccc2)cc1`: the pIC50 in data set [1] was below 3.70; in data set [2], 3.72; in data set [3], below 3.70; in data set [4] it was 3.74.

For `O=C(OCCCCCCCCCCCC[P+](c1ccccc1)(c1ccccc1)c1ccccc1)c1cc(O)c(O)c(O)c1.[Br-]`, the K0.5 in [5] is listed as 3.1 ×10⁻⁵ M; in [9], 2.9 ×10⁻⁵ M. Also, the Activity result is “Non-toxic” in data set [6] and “Dose-dependent effect” in data set [10]. Further, the outcome in data set [7], in data set [12] and in data set [13] was Active. Also, in [8], the outcome was inactive. Besides, the pIC50 in data set [1] is 5.86; in data set [2], 6.13; in data set [3] it was 5.92; in data set [4], 6.24.

Consider `N#CC(C#N)=NNc1cccc(Cl)c1`, for which the outcome in [14] was Active.

As for `C=C(C)[C@H]1Cc2c(ccc3c2O[C@@H]2COc4cc(OC)c(OC)cc4[C@@H]2C3=O)O1`, in data set [15], the result was Active.

For `CCCCCCCCOC(=O)c1cc(O)c(O)c(O)c1` [OCTYL_GALLATE], the pIC50 was below 3.70 in data set [1], 4.44 in [2], 4.53 in data set [3] and 4.23 in data set [4].

On to `O=C(OCCCCCCCCCCC[P+](c1ccccc1)(c1ccccc1)c1ccccc1)c1cc(O)c(O)c(O)c1.[Br-]`, for which the Activity entry in data set [6] was “Non-toxic”; in data set [10], “Dose-dependent effect”. Besides, the result in data set [7], in [12] and in data set [13] was Active. Moreover, the outcome in data set [8] was inactive. The pIC50 is 4.84 in data set [1], 5.19 in data set [2], 5.43 in data set [3] and 4.70 in data set [4].

For orientation: pIC50 means −log10 of the IC50, conventionally taken in molar units.
